Common to all, as to assay type: cell-based
For assay [1], the target named is Probable G-protein coupled receptor 34 (Mus musculus, UniProt Q9R1K6). The assay can be described thus: Agonist activity at mouse GPR34 expressed in HEK293 cells co-transfected with AP-TGFalpha/Galphaq/i1 assessed as induction of ectodomain shedding of membrane bound AP-TGFalpha after 1 hr by p-NPP substrate based microplate reader analysis. The conditions noted are these: read-out: EC50. In short, it runs like this:
(§1)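 HEK293 cells transiently transfected with AP-TGFα, chimeric Gα and mouse GPR34 vectors, then treated with compound. Empty-vector cells (AP-TGFα plus chimeric Gα) served as background. Receptor-specific AP-TGFα release was taken after subtracting that background, and concentration-response curves gave EC50 and Emax. Mean and SEM of 3−8 independent experiments.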

For assay [2], the target named is Probable G-protein coupled receptor 34 (Mus musculus) (UniProt Q9R1K6). The assay can be described thus: Agonist activity at mouse GPR34 expressed in HEK293 cells co-transfected with AP-TGFalpha/Galphaq/i1 assessed as induction of ectodomain shedding of membrane bound AP-TGFalpha after 1 hr by p-NPP substrate based microplate reader analysis relative to control. In short, it runs like this: as §1
Sequence of Probable G-protein coupled receptor 34 (Mus musculus) (Q9R1K6 whole entry, the tested form may be a part): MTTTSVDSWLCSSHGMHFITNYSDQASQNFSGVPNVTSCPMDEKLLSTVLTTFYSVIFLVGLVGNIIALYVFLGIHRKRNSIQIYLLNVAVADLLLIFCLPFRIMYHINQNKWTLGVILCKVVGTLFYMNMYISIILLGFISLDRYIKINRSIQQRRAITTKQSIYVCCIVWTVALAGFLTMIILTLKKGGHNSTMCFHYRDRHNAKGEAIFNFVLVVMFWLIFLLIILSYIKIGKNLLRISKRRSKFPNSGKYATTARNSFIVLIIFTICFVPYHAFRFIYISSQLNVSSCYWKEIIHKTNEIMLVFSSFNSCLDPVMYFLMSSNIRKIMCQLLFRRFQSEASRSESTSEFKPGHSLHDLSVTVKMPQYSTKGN

For assay [3] the target is unchanged. The assay can be described thus: Agonist activity at mouse GPR34 expressed in HEK293 cells co-transfected with AP-TGFalpha/Galphaq/i1 assessed as induction of ectodomain shedding of membrane bound AP-TGFalpha after 1 hr by p-NPP substrate based microplate reader analysis relative to positive control. In short, it runs like this: as §1
For assay [4], the target named is Putative P2Y purinoceptor 10 (Mus musculus, UniProt Q8BFU7). The assay is described as follows: Agonist activity at mouse P2Y10 expressed in HEK293 cells co-transfected with AP-TGFalpha/Galphaq/i1 assessed as induction of ectodomain shedding of membrane bound AP-TGFalpha after 1 hr by p-NPP substrate based microplate reader analysis. In short, it runs like this:
(§2)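 Run the same way as the GPR34 shedding assay, but with a mouse P2Y10 expression vector in HEK293 cells alongside AP-TGFα and chimeric Gα. Receptor-specific AP-TGFα release was found by subtracting the empty-vector background. EC50 and Emax came from concentration-response curves. Mean and SEM of 3−8 independent experiments.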

The target in assay [5] is Putative P2Y purinoceptor 10 (Mus musculus) (UniProt Q8BFU7). The assay can be described thus: Agonist activity at mouse P2Y10 expressed in HEK293 cells co-transfected with AP-TGFalpha/Galphaq/i1 assessed as induction of ectodomain shedding of membrane bound AP-TGFalpha after 1 hr by p-NPP substrate based microplate reader analysis relative to control. In short, it runs like this: as §2
Sequence of Putative P2Y purinoceptor 10 (Mus musculus) (Q8BFU7 whole entry, the tested form may be a part): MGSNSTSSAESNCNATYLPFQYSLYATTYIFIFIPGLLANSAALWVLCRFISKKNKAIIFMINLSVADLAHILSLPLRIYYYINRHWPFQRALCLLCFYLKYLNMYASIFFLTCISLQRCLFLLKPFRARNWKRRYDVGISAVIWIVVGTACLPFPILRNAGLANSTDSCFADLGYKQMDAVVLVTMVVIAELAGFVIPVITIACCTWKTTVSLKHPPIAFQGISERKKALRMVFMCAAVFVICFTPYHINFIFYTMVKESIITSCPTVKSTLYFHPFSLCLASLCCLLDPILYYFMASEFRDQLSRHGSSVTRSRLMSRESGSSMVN

For assay [6] the target is unchanged. The assay can be described thus: Agonist activity at mouse P2Y10 expressed in HEK293 cells co-transfected with AP-TGFalpha/Galphaq/i1 assessed as induction of ectodomain shedding of membrane bound AP-TGFalpha after 1 hr by p-NPP substrate based microplate reader analysis relative to positive control. In short, it runs like this: as §2

Each structure is given as a SMILES string. The source made the active and inactive calls. The rule behind the calls is not given here.

Sequence of Putative P2Y purinoceptor 10 (Q8BFU7 whole entry, the tested form may be a part): as above
Sequence of Probable G-protein coupled receptor 34 (Q9R1K6 whole entry, the tested form may be a part): as the sequence (Q9R1K6 whole entry, the tested form may be a part) above

In the case of `CCCCCCCC/C=C\CCCCCCCC(=O)OCCOP(=O)(O)OC[C@H](N)C(=O)O`, the EC50 in assay [1] was greater than 3000 nM; in assay [4], 66 nM. In assay [2], the Emax result was “inactive”. For the same compound, the “fold change (FC)” value in assay [3] is “inactive”. The Emax in assay [5] amounted to 10.6%. Further, in assay [6] (filed as agonist), the fold change (FC) was found to be 0.02.

`CCCCCCCCCCCOc1ccccc1CCC(=O)O[C@@H]1COCCC1OP(=O)(O)OC[C@H](N)C(=O)O` (single isomer, unassigned): the EC50 was 63 nM in assay [1] and 840 nM in assay [4]. In addition, the values for the maximal response (Emax) in assay [2] and in assay [5] were 6.4% and 12%, respectively. Also, the fold change (FC) in assay [3] (filed as agonist) is 1.3; in assay [6] (filed as agonist), 0.0018.

As for `C[C@H](COC(=O)CCc1ccccc1OCc1cccc(Oc2ccccc2)c1)OP(=O)(O)OC[C@H](N)C(=O)O`, the results for the EC50 in assay [1] and in assay [4] were 9 nM and 290 nM, respectively. Moreover, the values for the Emax in assay [2] and in assay [5] were 12.4% and 13.2%, respectively. For the same compound, the results for the fold change (FC) in assay [3] (filed as agonist) and in assay [6] (filed as agonist) were 11 and 0.0056, respectively.

Consider `CCCCCCCC/C=C\CCCCCCCC(=O)OC[C@@H](C)OP(=O)(O)OC[C@H](N)C(=O)O`, for which the EC50 in assay [1] amounted to 24 nM; in assay [4], 250 nM. Also, the Emax in assay [2] stood at 12.8%; in assay [5], 12.4%. Besides, the fold change (FC) in assay [3] (filed as agonist) came out at 4.8; in assay [6] (filed as agonist), 0.0054.

As to `CCCCCCCC/C=C\CCCCCCCC(=O)O[C@H](C)COP(=O)(O)OC[C@H](N)C(=O)O`, the concentration for a half-maximal effect (EC50) in assay [1] is 250 nM; in assay [4] it was 79 nM. Further, the maximal response (Emax) in assay [2] was determined as 6.1%; in assay [5] it was 11.4%. Besides, the fold change (FC) stood at 0.22 in assay [3] (filed as agonist) and 0.02 in assay [6] (filed as agonist).

With `CCCCCCCCCCCOc1ccccc1CCC(=O)O[C@H]1CCOC[C@H]1OP(=O)(O)OC[C@H](N)C(=O)O`, the EC50 in assay [1] is greater than 3000 nM; in assay [4], 420 nM. For the same compound, the Emax entry in assay [2] was “inactive”. In addition, the “fold change (FC)” value in assay [3] is “inactive”. Moreover, the Emax in assay [5] came out at 3.2%. Also, in assay [6] (filed as agonist), the fold change (FC) stood at 0.0012.

On to `CCCCCCCC/C=C\CCCCCCCC(=O)OCCCOP(=O)(O)OC[C@H](N)C(=O)O`, for which the EC50 is 540 nM in assay [1] and 20 nM in assay [4]. Also, the maximum response (Emax) came to 6.2% in assay [2] and 13.7% in assay [5]. The fold change (FC) in assay [3] (filed as agonist) is 0.12; in assay [6] (filed as agonist), 0.11.

`CCCCCCCC/C=C\CCCCCCCC(=O)OC[C@@H](COCC)OP(=O)(O)OC[C@H](N)C(=O)O`: the EC50 was 3.5 nM in assay [1] and greater than 3000 nM in assay [4]. For the same compound, the Emax in assay [2] came to 12.3%. The fold change (FC) in assay [3] (filed as agonist) was 29. The Emax entry in assay [5] is “inactive”. Besides, the “fold change (FC)” value in assay [6] is “inactive”.

As to `CCCCCCCCCCCOc1ccccc1CCC(=O)OC1COCC[C@H]1OP(=O)(O)OC[C@H](N)C(=O)O` (single isomer, unassigned), the half-maximal effective concentration (EC50) in assay [1] came out at 2.9 nM; in assay [4], 26 nM. Moreover, the Emax in assay [2] worked out at 10%; in assay [5], 11.4%. Besides, the values for the fold change (FC) in assay [3] (filed as agonist) and in assay [6] (filed as agonist) were 32 and 0.039, respectively.

As to `CCCCCCCC/C=C\CCCCCCCC(=O)OC[C@@H](COCc1ccccc1)OP(=O)(O)OC[C@H](N)C(=O)O`, the figures for the EC50 in assay [1] and in assay [4] were 880 nM and 1400 nM, respectively. The maximal effect (Emax) in assay [2] was found to be 9.6%; in assay [5], 7.3%. Also, the results for the fold change (FC) in assay [3] (filed as agonist) and in assay [6] (filed as agonist) were 0.13 and 0.00075, respectively.

`COC[C@H](COC(=O)CCc1ccccc1OCc1cccc(Oc2ccccc2)c1)OP(=O)(O)OC[C@H](N)C(=O)O`: the EC50 in assay [1] is 5.7 nM; in assay [4], greater than 3000 nM. In assay [2], the Emax worked out at 13.5%. Moreover, the fold change (FC) in assay [3] (filed as agonist) amounted to 21. Besides, the Emax entry in assay [5] was “inactive”. Also, the “fold change (FC)” value in assay [6] was “inactive”.

For `CCCCCCCC/C=C\CCCCCCCC(=O)OC[C@H](C)OP(=O)(O)OC[C@H](N)C(=O)O`, the concentration for a half-maximal effect (EC50) in assay [1] worked out at 170 nM; in assay [4] it was 37 nM. For the same compound, the Emax in assay [2] was 11.2%; in assay [5] it was 11.3%. Moreover, the fold change (FC) in assay [3] (filed as agonist) turned out to be 0.56; in assay [6] (filed as agonist), 0.034.

For `C#CCOC[C@H](COC(=O)CCCCCCC/C=C\CCCCCCCC)OP(=O)(O)OC[C@H](N)C(=O)O`, the EC50 in assay [1] was found to be 12 nM; in assay [4], 420 nM. Moreover, the maximal response (Emax) worked out at 12.6% in assay [2] and 3.2% in assay [5]. Moreover, the fold change (FC) in assay [3] (filed as agonist) is 10; in assay [6] (filed as agonist), 0.00074.

For the compound `CCCCCCCCCCCOc1ccccc1CCC(=O)O[C@@H]1CCOC[C@@H]1OP(=O)(O)OC[C@H](N)C(=O)O`, the concentration giving a half-maximal response (EC50) in assay [1] turned out to be 220 nM; in assay [4] it was 1300 nM. In addition, the Emax in assay [2] worked out at 8.9%; in assay [5], 19.3%. The fold change (FC) was 0.61 in assay [3] (filed as agonist) and 0.00089 in assay [6] (filed as agonist).

For the compound `CCCCCCCCCCCOc1ccccc1CCC(=O)OC1COCCC1OP(=O)(O)OC[C@H](N)C(=O)O` (single isomer, unassigned), the EC50 in assay [1] is 340 nM; in assay [4], 1300 nM. For the same compound, the maximal response (Emax) in assay [2] is 3.7%; in assay [5], 8.6%. Further, the fold change (FC) in assay [3] (filed as agonist) is 0.1; in assay [6] (filed as agonist), 0.00079.

With `C[C@H](COP(=O)(O)OC[C@H](N)C(=O)O)OC(=O)CCc1ccccc1OCc1cccc(Oc2ccccc2)c1`, the figures for the EC50 in assay [1] and in assay [4] were 6.3 nM and 170 nM, respectively. Moreover, the maximum response (Emax) in assay [2] was 12%; in assay [5] it was 13.8%. Moreover, the fold change (FC) came to 16 in assay [3] (filed as agonist) and 0.0099 in assay [6] (filed as agonist).

As to `CCCCCCCC/C=C\CCCCCCCC(=O)OC[C@@H](COC)OP(=O)(O)OC[C@H](N)C(=O)O`, the results for the concentration for a half-maximal effect (EC50) in assay [1] and in assay [4] were 11 nM and greater than 3000 nM, respectively. Moreover, the Emax in assay [2] was 12.9%. The fold change (FC) in assay [3] (filed as agonist) is 12. Moreover, in assay [5], the Emax entry was “inactive”. For the same compound, the “fold change (FC)” value in assay [6] was “inactive”.

As for `CCCCCCCC/C=C\CCCCCCCC(=O)OCCCCCOP(=O)(O)OC[C@H](N)C(=O)O`, the concentration giving a half-maximal response (EC50) turned out to be 470 nM in assay [1] and 240 nM in assay [4]. Besides, the figures for the Emax in assay [2] and in assay [5] were 4.6% and 10.8%, respectively. Also, the fold change (FC) is 0.076 in assay [3] (filed as agonist) and 0.0061 in assay [6] (filed as agonist).

`N[C@@H](COP(=O)(O)OCCOC(=O)CCc1ccccc1OCc1cccc(Oc2ccccc2)c1)C(=O)O`: the values for the EC50 in assay [1] and in assay [4] were 220 nM and 2300 nM, respectively. Also, the maximum response (Emax) in assay [2] came to 12.4%; in assay [5], 20.8%. Also, the fold change (FC) in assay [3] (filed as agonist) was found to be 0.44; in assay [6] (filed as agonist), 0.0013.

Take `CCCCCCCC/C=C\CCCCCCCC(=O)OC[C@@H](COCCC)OP(=O)(O)OC[C@H](N)C(=O)O`: the figures for the EC50 in assay [1] and in assay [4] were 6.1 nM and greater than 3000 nM, respectively. Moreover, the maximal effect (Emax) in assay [2] amounted to 12.2%. For the same compound, the fold change (FC) in assay [3] (filed as agonist) was 17. Further, in assay [5], the Emax entry was “inactive”. Also, the “fold change (FC)” value in assay [6] was “inactive”.

As for `CCCCCCCC/C=C\CCCCCCCC(=O)OCCCCOP(=O)(O)OC[C@H](N)C(=O)O`, the EC50 in assay [1] was found to be 320 nM; in assay [4] it was 53 nM. Further, the maximal effect (Emax) in assay [2] was determined as 4.4%; in assay [5], 13.1%. The figures for the fold change (FC) in assay [3] (filed as agonist) and in assay [6] (filed as agonist) were 0.12 and 0.029, respectively.

(Values after ChEMBL document CHEMBL4725358 (J Med Chem, 2020).)
